CSC inhib: blocks cancer stem cells. cancer stem cell-like cells viability, luminescence. inhibition, % at 7.5 µM. 1.1% of 300,000 active; in the data active means inhibition above about 75%; tested in HMLE shEcad cells
SUMO Mot1 rescue: inhibitors of SUMOylation pathway: yeast Mot1-301 growth rescue; S. cerevisiae Mot1-301 growth rescue, ATP luminescence, 38.5C; percent above DMSO median, 100 means doubled; growth rescue, % at 18.8 µM; 1% of 320,000 active;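 active means every valid replicate shows activation above 250% relative to neutral control wells; inactive means the rest, any valid replicate at or below 250%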
T cruzi repl: blocks replication of Trypanosoma cruzi. T. cruzi beta-gal in NIH3T3, luminescence, 90 h. 1.4% of 300,000 active. inhibition, % (concentration not given with the values). AID 1885;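 active means mean inhibition across valid replicates above about 55%, limit read from the data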;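 further: signal also drops with host cell toxicity which is not excluded here; higher percent means less beta-gal luminescence so fewer parasites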
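System: NIH/3T3 fibroblasts plus reporter T. cruzi. Medium: DMEM plus 2% FBS. Probe or stimulus: 5000 reporter trypomastigotes per well. Compound: single 50 nL compound addition per well in DMSO. Incubation: co-culture of at least 90 h after 3 h attachment. Detection: GalScreen β-gal luminescence, detergent lysis, 60 min. Evaluation: parasite load inhibition, %.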
WT yeast gro inh: growth inhibition of WT yeast, mitochondrial fusion screen; mitochondrial fusion phenotypic screen, WT strain; inhibition, % at 10 µM; 2.1% of 190,000 active; in the data active means inhibition above about 58%; tested in S. cerevisiae
Efflux pump inh: inhibitors of Candida antifungal efflux pumps expressed in yeast; AID 485275; S. cerevisiae Candida pump triplex, Nile Red efflux; inhibition, % at 10 µM; 0.44% of 330,000 active;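 active means plate passing quality check with inhibition over a set limit, or well fluorescence over plate mean plus 4 SD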;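 further: Nile Red retained in pooled yeast measured as flow cytometry median fluorescence; higher means more Nile Red kept so more efflux inhibition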
Beta cell apopt: beta cell apoptosis inhibition | INS-1E cytokine-induced death, ATP luminescence, 48 h; percent of positive-control rescue, neutral wells zero | protection from apoptosis, % (test concentration not listed) | 0.8% of 300,000 active;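 active means Every replicate reaches about 75%, or at least half do and their mean reaches it too, limit read from the data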;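 further: higher means more ATP so stronger rescue from cytokine killing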
Of the large screens only hits and unclear results are named; the others gave an inactive call. Rows were chosen to be rich in hits. Some 4.8% of all compounds tested hit in one or more screens of this group.

Cc1nnc(SCC(=O)NC2CCCCC2)[nH]c1=O	none (no result: WT yeast gro inh)
Cc1cc(N/N=C/c2ccc(F)cc2)nc(NCc2ccccc2)n1	none (no result: WT yeast gro inh, Beta cell apopt)
Cc1ccc(-c2sc(-c3ccccc3)nc2CC(=O)Nc2ccccc2F)cc1	Beta cell apopt 141.1
COc1ccc(/C=C/C(=O)c2ccc(O)cc2)cc1COc1ccc(F)cc1	CSC inhib 97, WT yeast gro inh 90
Cc1cc(NC(=O)c2cc(-c3cccnc3)nc3c(C)c(C)ccc23)no1	none
Cc1onc(-c2ccccc2)c1C(=O)NC(=S)NNC(=O)c1ccc(O)cc1O	Beta cell apopt 91
Cc1ccc(C(=O)NCC(=O)OCC(=O)N(CC(C)C)c2c(N)n(Cc3ccccc3)c(=O)[nH]c2=O)cc1	none (no result: WT yeast gro inh)
COc1cccc(-c2nnc(NC(=O)Cc3cccs3)s2)c1	none
CC1=C(C)/C(=N\OS(=O)(=O)c2ccc(C)cc2)C=CC1=O	CSC inhib 89, Beta cell apopt 106 (no result: T cruzi repl)
COc1ccccc1C(=O)Nc1ccc(S(=O)(=O)N2CCCC2)cc1	none
CSc1nnc(NC(=O)c2nc(S(=O)(=O)Cc3ccccc3F)ncc2Cl)s1	CSC inhib inconclusive (no result: WT yeast gro inh)
COC(=O)[C@H](Cc1ccccc1)NC(=O)NCc1cccs1	none
Cc1ccccc1C(=O)c1cccn1CC(=O)NCCN1CCN(c2cccc(C)c2C)CC1	WT yeast gro inh 80
Cc1cccc(N2CCN(C(=O)C3CCN(S(=O)(=O)c4c(C)noc4C)CC3)CC2)c1C	none (no result: WT yeast gro inh)
COC(=O)c1c(C)[nH]c(C(=O)C(C)OC(=O)C2CC2)c1C (stereo unspecified)	none (no result: CSC inhib, T cruzi repl, WT yeast gro inh)
O=C(OC1CCCCC1)c1ccc(NC(=O)c2ccco2)cc1	WT yeast gro inh 71.2
Cc1cccnc1NC(=S)NCCc1ccccc1	WT yeast gro inh 60.9
CN(C)CCC(=O)N1c2ccccc2Sc2ccc(C(F)(F)F)cc21	none (no result: WT yeast gro inh)
NS(=O)(=O)c1cc(Cl)c(NC(=O)COC(=O)c2ccccn2)c(Cl)c1	none (no result: T cruzi repl, WT yeast gro inh)
O=c1ccn(CCCBr)c(=O)[nH]1	none (no result: WT yeast gro inh)
COc1ccc(CCNC(=O)C2CCC(=O)N(CC3CCCCC3)C2)cc1 (stereo unspecified)	none (no result: CSC inhib, SUMO Mot1 rescue, WT yeast gro inh, Efflux pump inh, Beta cell apopt)
O=[N+]([O-])c1ccc(Nc2nc(NC3CCCCC3)nc(N3CCCC3)n2)cc1	T cruzi repl 65, WT yeast gro inh 77 (no result: CSC inhib)
Cc1cccc(N2CC(C(=O)NCc3ccco3)CC2=O)c1C (stereo unspecified)	none (no result: T cruzi repl, WT yeast gro inh)
COCCn1c(SC(C)C(=O)NCC2CCCO2)nc2sc3c(c2c1=O)CCC3 (stereo unspecified)	none (no result: WT yeast gro inh, Beta cell apopt)
C=C[C@@H]1c2cccc(C)c2N(S(=O)(=O)c2ccc(C)cc2)[C@H](c2ccc(OC(C)=O)cc2)C1(C#N)C#N	CSC inhib 107 (no result: T cruzi repl, WT yeast gro inh)
CCCCC(CC)CN1C(=O)/C(=C/c2ccncc2)SC1=S (stereo unspecified)	CSC inhib 106.6, Beta cell apopt 88.3
CC(C)S(=O)(=O)c1cnc(-c2ccccn2)nc1N	none (no result: WT yeast gro inh)
CCCCC(=O)Nc1nc(C)c(-c2csc(Nc3cc(Cl)ccc3OC)n2)s1	none
CCC(=O)N1CCN(c2ccccc2NC(=O)COc2cc(C)ccc2C(C)C)CC1	WT yeast gro inh 67
CN(C(=O)c1cccc(NC(=O)Cc2ccc([N+](=O)[O-])cc2)c1)C1CC1	none (no result: T cruzi repl, WT yeast gro inh)
CC(Oc1ccc(Cl)cc1Cl)c1nc(-c2ccc(NC(=O)c3ccco3)cc2)no1 (stereo unspecified)	WT yeast gro inh 85
O=C1OC(/C(=C\Nc2ccc(F)cc2F)[N+](=O)[O-])c2ccccc21 (stereo unspecified)	SUMO Mot1 rescue 304
Cc1ccc(Oc2nc(CN3CCOCC3)nc3sc4c(c23)CCC(C)C4)cc1C (stereo unspecified)	CSC inhib 120, WT yeast gro inh 65
C/C(=N\NC(=S)NCc1ccccc1)c1ccccc1	WT yeast gro inh 62
COc1ccc(CCNC(=O)CCSCc2ccccc2F)cc1OC	SUMO Mot1 rescue 263 (no result: WT yeast gro inh)
N=C1SCC(=O)N1c1ncc(Cc2cccc(Cl)c2)s1	none (no result: CSC inhib, SUMO Mot1 rescue, Efflux pump inh, Beta cell apopt)
CCc1ccc([C@@H]2C[C@H]3CN(Cc4ccccc4OC)C(=O)[C@]34CCCN24)cc1	none
Cc1cccc(C)c1N1CCN(c2nc(N(C)C)oc(=O)c2C#N)CC1	none (no result: SUMO Mot1 rescue)
NS(=O)(=O)c1ccc(CCNc2ncnc3sccc23)cc1	none
CS(=O)(=O)c1nc(-c2ccccc2)cc(C(F)(F)F)n1	CSC inhib 107.2, T cruzi repl 65.1, Beta cell apopt 107.7
C/C(=N\N=C(/N)SC1CC(=O)N(c2ccc(Cl)cc2)C1=O)c1cccs1 (stereo unspecified)	WT yeast gro inh 59.5

Screens deposited in PubChem BioAssay by several laboratories.
